Measurements as given in ChEMBL document CHEMBL1151715, “Novel D-xylose derivatives stimulate muscle glucose uptake by activating AMP-activated protein kinase alpha” (J Med Chem, 2008).
The source made the active and inactive calls. No cut-off for these calls is given here.

Legend:
[1] = Cytotoxicity against rat L6 cells by MTT assay; format: cell-based
Summary of the method: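 MTT assay on L6 myotubes after the treatment incubations: MTT at 2 mg/mL in αMEM for 30 min at 37 °C, formazan dissolved in DMSO, absorbance read at 570 nm.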

L6 [2] = assay: Effect on [3H]2-deoxy-D-glucose uptake in rat L6 cells at 20 mM upto 48 hrs relative to control; format: functional
L6 [3] = assay: Effect on [3H]2-deoxy-D-glucose uptake in rat L6 cells at 100 uM relative to control; format: functional
Summary of the method: (§1)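 L6 myotubes were held in αMEM with 2% FCS and 23.0 mM D-glucose for 24 h. They were then treated with increasing concentrations in medium with 10% FCS and 23.0 mM D-glucose for 7 or 18 h; vehicle controls ran 18 h. After washing, uptake was measured with 0.1 mM dGlc plus 1.3 µCi/mL [3H]dGlc in PBS pH 7.4 for 5 min at room temperature. Ice-cold PBS stop, SDS lysis, scintillation counting; basal rate set to 100%.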

L6 [4] = assay: (§2) Effect on [3H]2-deoxy-D-glucose uptake in rat L6 cells at 50 uM relative to control; format: functional; summary of the method: as §1
L6 [5] = assay: Effect on [3H]2-deoxy-D-glucose uptake in rat L6 cells at 5 mM after 7 hrs relative to control in presence of insulin; format: functional, cell-based
Summary of the method: (§3)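 L6 myotubes were preconditioned 24 h at 23.0 mM D-glucose, then given fresh αMEM with 23.0 mM D-glucose plus agent for 7 h. Insulin (200 nM) was added for the last 30 min. A 5-min [3H]dGlc uptake (0.1 mM dGlc, 1.3 µCi/mL) was run in PBS at room temperature, with the 23.0 mM glucose basal rate set to 100%.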

L6 [6] = assay: Increase in [3H]2-deoxy-D-glucose uptake in rat L6 cells preincubated with 23 mM D-glucose for 24 hrs at 5 mM after 7 hrs relative to control; format: functional; summary of the method: as §3
L6 [7] = assay: (§4) Effect on [3H]2-deoxy-D-glucose uptake in rat L6 cells at 150 uM relative to control; format: functional; summary of the method: as §1
L6 [8] = assay: Effect on [3H]2-deoxy-D-glucose uptake in rat L6 cells at 5 uM relative to control; format: functional, cell-based; settings: TDE = time-dependent effect; summary of the method: as §1
Homo sapiens [9] = species on record: Homo sapiens; assay: Activation of 5-AMP-induced AMPKalpha in human skeletal muscle cells assessed as […] phosphorylation at 50 uM relative to control
Summary of the method: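 Primary human skeletal myoblasts from the rectus abdominis of a donor were differentiated into myotubes and treated in medium with 10% (v/v) FCS, 23.0 mM D-glucose and agent, with vehicle controls. Whole-cell lysates were Western blotted for total AMPKα and […]-AMPKα, with ECL detection and densitometry.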

L6 [10] = assay: Activation of 5-AMP-induced AMPKalpha in rat L6 cells assessed as […] phosphorylation at 50 uM relative to control in presence of compound C; format: cell-based
L6 [11] = assay: as §4; format: functional, cell-based; settings: TDE = time-dependent effect; summary of the method: as §1
[12] = Effect on [3H]2-deoxy-D-glucose uptake in human skeletal muscle cells at 50 uM relative to control; format: functional
L6 [13] = assay: Increase in GLUT1myc abundance in rat L6 cell membrane at 20 mM after 7 hrs; format: functional, cell-based; settings: 50 uM, in the assay text read “at 50 uM” for “at 20 mM”
Summary of the method: (§5)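 Myc-tagged GLUT1 or GLUT4 L6 myotubes were preconditioned at 5.5 or 23.0 mM glucose for 24 h, then treated in 10% FCS medium for 7 h (18 h for the 5 µM agent). Insulin was 200 nM for 30 min. Intact cells were labeled with rabbit anti-myc (1:200), fixed in 3% formaldehyde, and given HRP anti-rabbit IgG (1:2000). OPD colour was read at 492 nm.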

L6 [14] = assay: Increase in GLUT1myc abundance in rat L6 cell membrane at 50 uM after 7 hrs; format: functional, cell-based; summary of the method: as §5
L6 [15] = assay: Increase in GLUT4myc abundance in rat L6 cell membrane at 50 uM after 7 hrs; format: functional, cell-based; summary of the method: as §5
L6 [16] = assay: Inhibition of [3H]2-deoxy-D-glucose uptake in rat L6 cells at 50 uM in presence of 100 nM wortmannin; format: functional, cell-based
Summary of the method: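 L6 myotubes at 23 mM D-glucose received 100 nM wortmannin 30 min before the agents. Treatment ran in 10% FCS medium for 7 h (18 h for the 5 µM agent). A 5-min [3H]dGlc uptake (0.1 mM dGlc, 1.3 µCi/mL) in PBS at room temperature followed, with the vehicle basal rate set to 100%.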

L6 [17] = assay: Increase in GLUT1myc abundance in rat L6 cell membrane at 150 uM after 7 hrs; format: functional, cell-based; summary of the method: as §5
L6 [18] = assay: Increase in GLUT1myc abundance in rat L6 cell membrane at 5 µM after 18 hrs; format: functional, cell-based; summary of the method: as §5
L6 [19] = assay: as §2; format: functional, cell-based; settings: TDE = time-dependent effect; summary of the method: as §1
L6 [20] = assay: Activation of 5-AMP-induced AMPKalpha in rat L6 cells assessed as […] phosphorylation at 50 uM relative to control; format: cell-based
Summary of the method: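 L6 myotubes preconditioned 24 h in αMEM with 2% FCS and 23.0 mM D-glucose, then given fresh medium with 10% (v/v) FCS, 23.0 mM D-glucose and test agent; controls received vehicle. Whole-cell lysates (Tris pH 7.5 with phosphatase and protease inhibitors) were blotted for AMPKα and […]-AMPKα, detected by ECL, and bands quantified by densitometry.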

Homo sapiens [21] = species on record: Homo sapiens; assay: Activation of 5-AMP-induced AMPKalpha in human skeletal muscle cells assessed as […] phosphorylation at 4 mM relative to control
Summary of the method: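 Primary human skeletal muscle myoblasts (rectus abdominis, donor) were differentiated into myotubes using the supplier's protocol. The agent was given at 4 mM for 1 h. Whole-cell lysates were separated by SDS-PAGE and Western blotted for AMPKα and […]-AMPKα, with HRP anti-rabbit IgG and ECL detection. Bands were quantified by film densitometry.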

With CCOC1OC[C@@H](O)[C@H](O)[C@H]1O (stereo partly drawn) the MCC [1] was 50000 µM and the “fold change (FC)” value (L6 [2]) was 1.01.

In the case of CCCCO[C@H]1[C@H](O)COC(O)[C@@H]1O (stereo partly drawn), the MCC [1] is reported as 1000 µM and the “fold change (FC)” value (L6 [2]) is reported as 0.94.

For O[C@@H]1[C@@H](O)[C@@H](OCc2ccccc2)OC[C@H]1O, the “fold change (FC)” value (L6 [3]) was 0.9 and the MCC [1] was 500 µM.

In the case of CC1(C)O[C@H]2O[C@H](CO)[C@H](O)[C@H]2O1, the MCC [1] is reported as 150 µM and the “fold change (FC)” value (L6 [4]) is reported as 0.94.

For CO[C@@H]1COC(O)[C@H](O)[C@H]1O (stereo partly drawn), the MCC [1] was 50000 µM and the “fold change (FC)” value (L6 [2]) was 0.99.

With CCCO[C@H]1[C@H](O)COC(O)[C@@H]1O (stereo partly drawn) the Activity (L6 [5]) was “Active” and the “fold change (FC)” value (L6 [6]) was 3.89.

With COC(OC)[C@@H]1OC(c2ccccc2)O[C@@H]2COC(c3ccccc3)O[C@@H]21 (stereo partly drawn) the MCC [1] was 300 µM and the “fold change (FC)” value (L6 [7]) was 1.06.

In the case of CCSC(SCC)[C@@H]1O[C@H](c2ccccc2)O[C@H](CO)[C@@H]1OC, the Activity (L6 [8]) is reported as “tde”, the Activity (Homo sapiens [9]) is reported as “Active” and the Activity (L6 [10]) is reported as 69.2%. For the same molecule, the Activity (L6 [11]) was “tde”, the “fold change (FC)” value [12] was 1.4 and the Activity (L6 [13]) was “inactive”. For the same molecule, the Activity (L6 [14]) was “inactive”, the Activity (L6 [15]) was “Active” and the Activity (L6 [16]) was “Active”. For the same molecule, the Activity (L6 [17]) was “inactive”, the Activity (L6 [18]) was “inactive” and the Activity (L6 [19]) was “tde”. The fold change (FC) (L6 [20]) was 3.98.

For CCCCCCCCCCCC(=O)S[C@@H]1OC[C@@H](O)[C@H](O)[C@H]1O, the MCC [1] was 400 µM and the “fold change (FC)” value (L6 [7]) was 0.98.

With COC(OC)[C@@H]1OC(c2ccc(F)cc2)O[C@@H]2COC(c3ccc(F)cc3)O[C@@H]21 (stereo partly drawn) the MCC [1] was 250 µM.

With O[C@H]1OC[C@@H](OCc2ccccc2)[C@H](OCc2ccccc2)[C@H]1OCc1ccccc1 the “fold change (FC)” value (L6 [3]) was 0.94 and the MCC [1] was 200 µM.

For NC(=O)c1ncn([C@@H]2O[C@H](COP(=O)(O)O)[C@@H](O)[C@H]2O)c1N, the Activity (Homo sapiens [21]) was “Active”.
